Sampled rows, rich in hits. Any-hit rate of the full collection: about 3.5%.
PREPL inhibitor: PREPL enzyme inhibitors, primary screen, biochemical, fluorescence polarization | Prolyl endopeptidase-like (Homo sapiens), Q4J6C6 | recombinant PREPL, fluorescence polarization activity-based probe | inhibition, % at 5.96 µM | 320,000 tested, 0.68% active | AID 2751, 2010; in the data active = inhibition above about 43%
PAFAH2 FP inh: PAFAH2 enzyme inhibitors, primary screen, biochemical, fluorescence polarization, human | Platelet-activating factor acetylhydrolase 2, cytoplasmic (Homo sapiens), Q99487 | recombinant PAFAH2, FP-rhodamine activity probe | inhibition, % at 3.39 µM | 340,000 tested, 0.99% active;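 active = inhibition above the mean over all tested compounds plus 3 SD, cut at about 30% in these data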;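 also: inhibitors block probe labeling of enzyme so polarization drops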
PAFAH1B2 FP inh: PAFAH1B2 enzyme inhibitors, primary screen, biochemical, fluorescence polarization, human; Platelet-activating factor acetylhydrolase IB subunit alpha2 (Homo sapiens), P68402; recombinant PAFAH1B2, FP-rhodamine activity probe; inhibition, % at 3.39 µM; 340,000 tested, 1.2% active; AID 492953, 2010;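 active = inhibition above the mean of all tested compounds plus 3 SD, cut at about 24% in these data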
Target sequence (P68402 whole entry, looked up): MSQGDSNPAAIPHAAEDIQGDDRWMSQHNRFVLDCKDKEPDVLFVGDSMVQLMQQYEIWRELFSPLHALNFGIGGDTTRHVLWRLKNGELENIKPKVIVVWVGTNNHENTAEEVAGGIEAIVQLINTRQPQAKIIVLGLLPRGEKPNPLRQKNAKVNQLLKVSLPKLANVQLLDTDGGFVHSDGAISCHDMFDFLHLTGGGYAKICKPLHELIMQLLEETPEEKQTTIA
Apaf-1 inh: inhibitors of human Apaf-1 apoptosome, primary screen, biochemical, DEVD-Rh110 fluorescence, uHTS. reconstituted apoptosome caspase-3 activity. inhibition, % at 20 µM. 330,000 tested, 0.71% active; active = inhibition of at least 40% at 20 µM
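Assay system: Apoptosome proteins | Medium: pH 7.5 Hepes buffer with CHAPS, BSA, DTT | Also added: Cytochrome c and DEVD-Rh110 substrate | Times: 30 min plus 50 min, RT | Detection: Rhodamine 110 fluorescence at Ex 480/Em 540 nm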
PAFAH1B3 FP inh: PAFAH1B3 enzyme inhibitors, primary screen, biochemical, fluorescence polarization, human | recombinant PAFAH1B3, FP-rhodamine probe | 340,000 tested, 0.28% active | inhibition, % at 3.39 µM | AID 492972, 2010;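 active = inhibition above the screen-wide average of all tested compounds plus 3 SD, cut at about 25% in these data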
Target sequence (Q15102 whole entry, looked up): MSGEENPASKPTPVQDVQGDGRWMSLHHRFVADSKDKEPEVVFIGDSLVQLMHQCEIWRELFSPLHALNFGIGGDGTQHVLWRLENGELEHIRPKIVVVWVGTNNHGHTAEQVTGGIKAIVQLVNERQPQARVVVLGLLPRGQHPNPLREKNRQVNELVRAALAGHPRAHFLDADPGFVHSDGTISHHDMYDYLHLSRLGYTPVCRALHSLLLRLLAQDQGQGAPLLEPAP
pPAFAH inh: pPAFAH enzyme inhibitors, primary screen, biochemical, fluorescence polarization, human | Platelet-activating factor acetylhydrolase (Homo sapiens), Q13093 | recombinant pPAFAH, FP-rhodamine probe fluorescence polarization | inhibition, % at 3.39 µM | 330,000 tested, 1.5% active;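 active = inhibition above the mean inhibition across the screen plus 3 SD, cut at about 25% in these data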;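 also: inhibitors block binding of the rhodamine activity-based probe so polarization drops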
Hits are given with their value; – = inactive; · = no result given; + = active, no number.

SMILES	PREPL inhibitor	PAFAH2 FP inh	PAFAH1B2 FP inh	Apaf-1 inh	PAFAH1B3 FP inh	pPAFAH inh
COc1ccc2ccccc2c1C1CC(=O)N2CN(C)CSC2=C1C#N (centres undefined)	–	–	–	71.2	–	–
COc1ccccc1NC(=O)COC(=O)C1CC1	–	–	–	–	–	–
CCOC(=O)N1CCN(c2ncnc3c2[nH]c2ccc(OC)cc23)CC1	–	–	–	–	–	–
O=C(COC(=O)C1(c2ccc(F)cc2)CCCC1)N1CCN(C(=O)c2ccco2)CC1	–	–	33.4	–	–	–
CC(CCc1ccccc1)NS(=O)(=O)c1ccccc1F (centres undefined)	–	–	29.2	–	–	–
O=C1N[C@@H](c2ccccc2)COC(=O)[C@H](Cc2ccc(F)cc2)CC/C=C/C[C@H]1CC(=O)N(CCO)Cc1ccccc1	–	–	–	–	–	–
CCC(=O)NC(c1cccs1)c1cc(Cl)c2cccnc2c1O (centres undefined)	–	–	–	–	–	34
COc1cc(NC(=O)CN2C(=O)NC3(CCOc4ccccc43)C2=O)cc(OC)c1 (centres undefined)	–	–	–	59	–	–
O=C(COC(=O)CSc1ccc([N+](=O)[O-])cc1)NCCCc1ccccc1	–	–	29.9	–	–	–
COC(=O)CCC(=O)OC1(C)C(=O)C=C2C=C(C3CC3)N(CC(C)C)C=C2C1=O (centres undefined)	·	·	·	53.3	·	·
Nc1c(N=Nc2ccccc2F)c(=O)[nH]n1-c1ccccc1	–	–	–	–	–	–
FC(F)(F)c1cccc(NC(=S)NCc2ccccn2)c1	–	–	–	–	–	–
O=C(Cc1cccs1)Nc1ccccc1F	–	–	–	–	–	–
COc1ccc(NC(=S)NNS(=O)(=O)c2ccc3ccccc3c2)c(OC)c1	–	–	–	–	–	–
O=C1N=C(N2C=CC(=C3C=CNC=C3)C=C2)/C(=C/N=NC(=O)c2ccccc2O)S1	–	–	–	–	–	25.6
Cc1ccccc1NS(=O)(=O)c1cccc(C(=O)Nc2cccc(C(=O)O)c2)c1	–	–	–	–	–	27.3
COc1ccc(C(=NNc2ccccc2C(=O)O)c2ccc(OC)cc2)cc1	–	–	–	–	–	33.2
O=C(c1ccccc1)c1c[nH]cc1-c1ccccc1	–	–	–	–	–	–
CCOc1ccc(S(=O)(=O)N2CCCCC2)cc1NC(=O)C1CSC2(C)CCC(=O)N12 (centres undefined)	–	–	–	–	–	–
CCOc1cc(N(CC)CC)ccc1/C=C(/C#N)c1nc2ccccc2[nH]1	–	–	–	–	–	26.8
CCOc1cccc(CNc2ccc(O)cc2)c1OCc1ccc(Cl)cc1	–	–	–	–	–	33
O=C(N/N=C/c1ccc(-c2ccccc2C(=O)O)o1)c1cccs1	–	–	–	–	–	28.4
Nc1ccc(-c2nc3ccccc3o2)cc1	–	–	–	–	–	–
O=C1Nc2ccc(Br)cc2C12OCCO2	–	–	–	–	–	–
O=[N+]([O-])c1cc(-c2ccc(/C=N\n3cnnc3)o2)cc([N+](=O)[O-])c1	–	–	–	–	–	27.3
SMILES	PREPL inhibitor	PAFAH2 FP inh	PAFAH1B2 FP inh	Apaf-1 inh	PAFAH1B3 FP inh	pPAFAH inh
O=C(CCCN1C(=O)/C(=C\c2cccs2)SC1=S)Nc1ccc(O)cc1C(=O)O	–	–	43.9	–	–	25.3
Cc1ccc(S(=O)(=O)n2ccc3c(OCCOCCSCC(NC(=O)OC(C)(C)C)C(=O)O)cccc32)cc1 (centres undefined)	–	–	81	–	–	–
Cc1cc(C)n(C2CC(=O)N(c3ccccc3)C2=O)n1 (centres undefined)	–	–	–	–	–	–
CS(=O)(=O)c1ccc2c(c1)sc1nc(=O)c(/C=C3/C=CC(=O)C(O)=C3)c(N)n12	–	58.5	53.4	–	28.3	–
O=C(Nc1ccc2c(c1)OCO2)C1CC(c2cccc(Br)c2)=NO1 (centres undefined)	–	–	–	–	–	–
O=[N+]([O-])c1ccc(CN2CCSCC2)cc1	–	–	–	–	–	–
COc1cc(/C=N/NC(=O)c2cc(-c3ccco3)nc3ccccc23)cc(OC)c1O	–	–	–	–	–	–
COc1ccc(C(=O)O)cc1S(=O)(=O)Nc1ccc2cn[nH]c2c1	–	–	–	–	–	–
O=S(=O)(O)c1cc(O)c2ccc(Nc3ccccc3)cc2c1	·	65.8	–	·	42.5	·
Cc1ccccc1OCC(=O)NNC(=O)C1CCN(c2ncnc3sc(C)c(C)c23)CC1	–	–	–	–	–	–
O=C(Nc1ccccc1)c1cccc(C(=O)Nc2ccccc2)n1	–	–	–	–	–	–
FC(F)(F)c1cccc(NC(=S)NNC(=S)NCc2ccccc2)c1	–	–	–	–	–	47.7
Cc1cccc(NC(=O)Nc2cccc3ccccc23)c1	–	–	–	–	–	–
O=C(NNC(=O)C12CC3CC(CC(Cl)(C3)C1)C2)c1csc(N2CCOCC2)n1	–	–	33.0	–	–	–
CCc1ccc(/C=C2/SC(=S)N(CCC(=O)NCCCN3CCOCC3)C2=O)cc1	–	–	–	–	–	–
COc1ccc(-c2nc(NC(=O)c3ccccc3)sc2-c2ccc([N+](=O)[O-])cc2)cc1	–	–	–	–	–	–
COc1ccc(NC(=O)Nc2ccc3c(c2)C(=O)N([C@@H](C)CO)C[C@@H](C)[C@@H](CN(C)CC2CCCCC2)O3)cc1	–	–	–	–	–	–
c1ccc(CCNc2nc(-c3cccnc3)cs2)cc1	48.7	–	–	–	–	–
CCOc1cc(C(=O)NCc2ccc3c(c2)OCO3)cc(OCC)c1OCC	–	–	–	–	–	–
COc1ccccc1Nc1ccc2c(O)cc(S(=O)(=O)O)cc2c1	·	75.4	34.0	·	75.4	·
C/C(=N\NS(=O)(=O)c1ccccc1)c1cccc(NC(=O)c2cccc(Cl)c2)c1	–	–	–	–	–	24.9
Cc1cc(Cl)ccc1NC(=O)COC(=O)CCNS(=O)(=O)c1ccccc1	–	–	–	–	–	34
O=C(CNC(=O)c1ccc(Br)o1)Nc1cccc(S(=O)(=O)N2CCCC2)c1	–	–	–	–	–	–
COc1ccc(Cl)cc1C(=O)Nc1nc(C)cc(C)n1	–	–	–	–	–	–

Screening results deposited in PubChem BioAssay by several laboratories.
